Reference: ChEMBL document CHEMBL3627606, “Development of Novel, CNS Penetrant Positive Allosteric Modulators for the Metabotropic Glutamate Receptor Subtype 1 (mGlu1), Based on an N-(3-Chloro-4-(1,3-dioxoisoindolin-2-yl)phenyl)-3-methylfuran-2-carboxamide Scaffold, That Potentiate Wild Type and Mutant mGlu1 Receptors Found in …” (J Med Chem, 2015)

Experiments:
[1] = target: Metabotropic glutamate receptor 4 (Homo sapiens, UniProt Q14833); assay: Positive allosteric modulation of human mGlu4 receptor assessed as potentiation of glutamate-induced calcium mobiliztion by cell based assay relative to PHCCC
[2] = target: Metabotropic glutamate receptor 2 (Homo sapiens) (UniProt Q14416); assay: Positive allosteric modulation of mGlu2 receptor (unknown origin) assessed as potentiation of glutamate-induced response by cell-based assay
How it was run: (§1)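 Selectivity counterscreen at the other mGlu subtypes using the standard fold-shift paradigm. Compound was tested at 10 μM against the glutamate concentration-response curve, and the shift of that curve was read.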

[3] = tested on: Metabotropic glutamate receptor 1 (Homo sapiens), Q13255 [P1014S]; assay: Agonist activity at human mGlu1 P1014S mutant receptor expressed in HEK293 cells assessed as calcium mobilization at > 1 uM uM by Fluo-4AM dye based fluorescence analysis; format: functional, cell-based
[4] = target: Metabotropic glutamate receptor 3 (Homo sapiens) (UniProt Q14832); assay: Positive allosteric modulation of mGlu3 receptor (unknown origin) assessed as potentiation of glutamate-induced response by cell-based assay
How it was run: as §1

Cytochrome P450 2C9 = Cytochrome P450 2C9 (Homo sapiens, UniProt P11712); assay: Inhibition of CYP2C9 in human liver microsomes by LC-MS/MS analysis; format: ADME
[5] = target: Metabotropic glutamate receptor 1 (Homo sapiens, UniProt Q13255); assay: Agonist activity at human mGlu1 receptor in HEK293 cells assessed as calcium mobilization at 10 uM by Fluo-4AM dye based fluorescence analysis; format: functional, cell-based
[6] = target: Metabotropic glutamate receptor 7 (Homo sapiens) (UniProt Q14831); assay: Positive allosteric modulation of mGlu7 receptor (unknown origin) assessed as potentiation of glutamate-induced response by cell-based assay
How it was run: as §1

[7] = Mean residence time in Sprague-Dawley rat at 0.2 mg/kg, iv by LC-MS/MS analysis; details: in vivo
Mus musculus = assay: Toxicity in C57BL/6 mouse assessed as seizure activity at 100 mg/kg, ip administered as single dose measured for 3 hrs; format: organism-based; details: in vivo
How it was run: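 Male C57Bl/6 mice (25−30 g) dosed ip in 10% Tween 80 at 10 mL/kg: the mGlu5 ago-PAM at 1 or 3 mg/kg, the mGlu1 PAMs at 100 mg/kg. Behaviour was monitored continuously for 3 h and scored on a modified Racine scale (0−5).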

Chain of Cytochrome P450 2C9 (P11712 whole entry): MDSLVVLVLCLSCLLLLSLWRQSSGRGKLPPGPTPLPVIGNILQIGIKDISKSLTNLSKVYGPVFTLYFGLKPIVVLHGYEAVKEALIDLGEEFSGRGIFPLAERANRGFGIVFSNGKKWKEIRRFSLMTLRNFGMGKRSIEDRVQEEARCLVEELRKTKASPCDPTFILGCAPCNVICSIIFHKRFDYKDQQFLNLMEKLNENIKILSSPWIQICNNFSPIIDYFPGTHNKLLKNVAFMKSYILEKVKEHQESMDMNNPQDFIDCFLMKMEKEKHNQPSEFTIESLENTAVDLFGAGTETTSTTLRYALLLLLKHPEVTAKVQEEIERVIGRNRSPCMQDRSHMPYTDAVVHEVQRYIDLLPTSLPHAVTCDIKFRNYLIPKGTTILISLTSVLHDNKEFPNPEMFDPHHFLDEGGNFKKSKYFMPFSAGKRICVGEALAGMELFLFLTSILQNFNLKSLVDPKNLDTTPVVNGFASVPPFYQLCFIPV
Chain of Metabotropic glutamate receptor 1 (Homo sapiens), Q13255 [P1014S] (Q13255 whole entry P1014S): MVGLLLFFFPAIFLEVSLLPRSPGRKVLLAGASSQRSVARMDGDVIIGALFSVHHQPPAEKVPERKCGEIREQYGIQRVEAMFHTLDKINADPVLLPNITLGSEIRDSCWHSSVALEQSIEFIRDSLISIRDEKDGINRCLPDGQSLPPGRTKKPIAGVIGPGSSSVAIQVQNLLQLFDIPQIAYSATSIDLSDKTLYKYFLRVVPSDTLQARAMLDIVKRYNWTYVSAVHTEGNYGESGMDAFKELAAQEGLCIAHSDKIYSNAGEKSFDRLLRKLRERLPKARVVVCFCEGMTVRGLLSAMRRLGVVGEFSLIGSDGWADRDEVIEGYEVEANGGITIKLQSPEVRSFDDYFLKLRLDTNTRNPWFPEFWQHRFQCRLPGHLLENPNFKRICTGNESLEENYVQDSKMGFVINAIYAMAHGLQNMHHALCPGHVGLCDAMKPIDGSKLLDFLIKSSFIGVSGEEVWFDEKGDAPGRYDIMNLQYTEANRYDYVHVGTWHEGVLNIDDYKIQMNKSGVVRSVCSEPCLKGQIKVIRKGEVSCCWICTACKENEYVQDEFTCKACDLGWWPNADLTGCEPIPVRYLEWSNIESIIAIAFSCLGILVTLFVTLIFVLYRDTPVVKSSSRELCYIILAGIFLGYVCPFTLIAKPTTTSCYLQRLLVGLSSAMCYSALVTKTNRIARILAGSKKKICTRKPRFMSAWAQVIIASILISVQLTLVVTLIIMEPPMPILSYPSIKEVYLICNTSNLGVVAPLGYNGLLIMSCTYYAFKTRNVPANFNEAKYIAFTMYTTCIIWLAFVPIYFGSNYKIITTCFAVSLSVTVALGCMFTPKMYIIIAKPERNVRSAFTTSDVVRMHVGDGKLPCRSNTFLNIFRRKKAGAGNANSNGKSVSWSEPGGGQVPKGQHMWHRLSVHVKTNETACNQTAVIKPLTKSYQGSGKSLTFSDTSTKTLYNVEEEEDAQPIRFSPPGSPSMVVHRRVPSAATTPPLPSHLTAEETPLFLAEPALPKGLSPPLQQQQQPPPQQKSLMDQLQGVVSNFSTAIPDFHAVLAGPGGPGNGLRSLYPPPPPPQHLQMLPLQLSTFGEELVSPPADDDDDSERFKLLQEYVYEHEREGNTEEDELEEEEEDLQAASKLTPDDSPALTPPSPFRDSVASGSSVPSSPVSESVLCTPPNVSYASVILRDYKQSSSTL
Chain of Metabotropic glutamate receptor 2 (Homo sapiens) (Q14416 19-872 limits assumed): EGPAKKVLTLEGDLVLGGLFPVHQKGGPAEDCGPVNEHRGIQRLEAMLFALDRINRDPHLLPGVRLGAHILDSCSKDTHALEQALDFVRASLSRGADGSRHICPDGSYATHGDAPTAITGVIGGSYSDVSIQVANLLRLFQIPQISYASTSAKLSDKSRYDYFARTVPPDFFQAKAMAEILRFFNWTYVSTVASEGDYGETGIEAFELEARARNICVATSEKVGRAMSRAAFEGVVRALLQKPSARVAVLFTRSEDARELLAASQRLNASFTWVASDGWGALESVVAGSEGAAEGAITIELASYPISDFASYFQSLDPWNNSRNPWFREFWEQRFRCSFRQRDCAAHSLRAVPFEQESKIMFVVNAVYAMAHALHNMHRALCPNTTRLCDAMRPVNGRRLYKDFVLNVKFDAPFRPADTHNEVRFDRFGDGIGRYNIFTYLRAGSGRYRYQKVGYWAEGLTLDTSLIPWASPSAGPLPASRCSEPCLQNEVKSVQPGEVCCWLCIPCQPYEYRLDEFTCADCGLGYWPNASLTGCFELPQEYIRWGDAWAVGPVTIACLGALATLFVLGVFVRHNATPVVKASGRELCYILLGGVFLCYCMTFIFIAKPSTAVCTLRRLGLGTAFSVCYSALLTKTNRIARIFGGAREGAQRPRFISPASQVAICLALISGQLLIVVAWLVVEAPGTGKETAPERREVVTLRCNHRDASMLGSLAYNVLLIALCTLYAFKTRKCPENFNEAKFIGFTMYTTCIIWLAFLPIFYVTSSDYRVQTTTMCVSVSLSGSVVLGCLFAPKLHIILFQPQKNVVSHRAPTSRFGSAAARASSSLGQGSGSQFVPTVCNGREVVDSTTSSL
Chain of Metabotropic glutamate receptor 7 (Homo sapiens) (Q14831 whole entry): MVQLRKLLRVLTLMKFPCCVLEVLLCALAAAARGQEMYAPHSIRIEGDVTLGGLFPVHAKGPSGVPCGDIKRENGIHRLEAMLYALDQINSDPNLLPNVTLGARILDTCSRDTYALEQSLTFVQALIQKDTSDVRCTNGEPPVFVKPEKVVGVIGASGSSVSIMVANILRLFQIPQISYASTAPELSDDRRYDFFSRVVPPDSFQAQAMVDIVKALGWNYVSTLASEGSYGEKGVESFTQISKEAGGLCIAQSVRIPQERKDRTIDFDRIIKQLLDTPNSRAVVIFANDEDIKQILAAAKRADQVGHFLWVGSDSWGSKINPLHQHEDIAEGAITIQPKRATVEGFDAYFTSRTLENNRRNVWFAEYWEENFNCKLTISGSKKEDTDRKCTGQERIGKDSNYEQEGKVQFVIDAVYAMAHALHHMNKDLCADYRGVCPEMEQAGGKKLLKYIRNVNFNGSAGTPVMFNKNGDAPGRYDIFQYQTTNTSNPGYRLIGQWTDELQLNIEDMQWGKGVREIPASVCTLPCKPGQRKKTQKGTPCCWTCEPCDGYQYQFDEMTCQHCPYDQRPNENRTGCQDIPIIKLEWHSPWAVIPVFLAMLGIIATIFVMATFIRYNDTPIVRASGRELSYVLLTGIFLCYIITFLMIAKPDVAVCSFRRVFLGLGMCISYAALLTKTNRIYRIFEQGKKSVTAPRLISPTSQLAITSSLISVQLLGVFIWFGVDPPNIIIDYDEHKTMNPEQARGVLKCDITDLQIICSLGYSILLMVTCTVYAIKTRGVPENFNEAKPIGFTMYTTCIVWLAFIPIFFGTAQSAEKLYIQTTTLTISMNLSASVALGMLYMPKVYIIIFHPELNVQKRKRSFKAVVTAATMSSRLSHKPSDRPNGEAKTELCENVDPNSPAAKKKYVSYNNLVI
Chain of Metabotropic glutamate receptor 3 (Homo sapiens) (Q14832 23-879 limits assumed): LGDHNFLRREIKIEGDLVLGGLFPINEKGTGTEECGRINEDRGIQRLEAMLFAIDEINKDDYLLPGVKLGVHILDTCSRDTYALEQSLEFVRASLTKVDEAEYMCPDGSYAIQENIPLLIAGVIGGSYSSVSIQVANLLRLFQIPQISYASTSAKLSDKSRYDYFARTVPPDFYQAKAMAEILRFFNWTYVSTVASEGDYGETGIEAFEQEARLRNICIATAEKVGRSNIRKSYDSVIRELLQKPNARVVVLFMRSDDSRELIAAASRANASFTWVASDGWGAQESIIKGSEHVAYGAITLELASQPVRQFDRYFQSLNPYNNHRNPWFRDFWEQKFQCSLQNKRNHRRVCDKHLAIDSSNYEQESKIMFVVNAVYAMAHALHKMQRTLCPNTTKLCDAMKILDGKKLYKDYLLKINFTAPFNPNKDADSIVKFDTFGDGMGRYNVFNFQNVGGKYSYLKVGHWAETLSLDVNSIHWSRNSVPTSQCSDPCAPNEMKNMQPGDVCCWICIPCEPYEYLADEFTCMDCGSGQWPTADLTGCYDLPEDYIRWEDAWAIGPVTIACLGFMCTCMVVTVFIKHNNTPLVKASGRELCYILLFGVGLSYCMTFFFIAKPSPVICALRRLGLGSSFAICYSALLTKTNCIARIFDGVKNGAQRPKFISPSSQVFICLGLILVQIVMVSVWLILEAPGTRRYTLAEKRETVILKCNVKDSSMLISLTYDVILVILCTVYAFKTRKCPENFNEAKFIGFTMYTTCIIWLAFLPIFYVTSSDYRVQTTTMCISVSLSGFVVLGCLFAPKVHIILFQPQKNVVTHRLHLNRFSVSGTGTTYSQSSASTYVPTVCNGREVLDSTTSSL

Compound: Cc1ccoc1C(=O)Nc1ccc(N2C(=O)c3cccc(F)c3C2=O)c(Cl)c1
- %max [1]: 122%
- fold change (FC) [2]: < 2
- Activity [3]: 40%
- fold change (FC) [4]: < 2
- IC50 (Cytochrome P450 2C9): 6.45 µM
- Activity [5]: 35%
- fold change (FC) [6]: 7
- MRT [7]: 1.07 h
- Activity (Mus musculus): Non-toxic
